Laboratory results taken from ChEMBL document CHEMBL1122321, “Synthesis and transport applications of 3-aminobicyclo[3.2.1] octane-3-carboxylic acids” (1983).

Experiments:
Type in all cases: functional
[1] = species on record: Rattus norvegicus; test: Inhibition of threonine (0.5*10e-4) uptake by rat Hepatoma cells(HTC) at the specified Conc of 10 mM expressed as nM/mg of protein/min
Procedure, shortened: (§1)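 HTC hepatoma monolayers were grown in Medium 199 (pH 7.4, 26 mM NaHCO₃, antibiotics, 5–8% FBS) under 5% CO₂/95% air and seeded 3–4 days before testing. A 1-min uptake ran in Krebs-Ringer phosphate (pH 7.4, 37 °C), then the cells were washed with ice-cold Na⁺-free choline medium. Cells were extracted with 5% TCA and counted by scintillation. Protein was measured by modified Lowry with SDS and a BSA standard.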

[2] = species on record: Rattus norvegicus; test: Inhibition of threonine (0.5*10e-4) uptake by rat Hepatoma cells(HTC) at the specified Conc of 2.5 mM expressed as nM/mg of protein/min; procedure, shortened: as §1
[3] = tested on: Mus musculus; test: Inhibition of MeAIB(10e-4) uptake by Ehrlich cell at the specified Conc of 2.5 mM expressed as mM/kg of cell water/min
Procedure, shortened: (§2)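 ¹⁴C-MeAIB uptake by Ehrlich ascites tumor cells propagated in Swiss white mice and washed in Na⁺-free media. Uptake ran for 1 min at 37 °C in 5% cell suspensions in Na⁺-containing Krebs-Ringer bicarbonate under 5% CO₂–O₂ (pH 7.4). Stopped by ice-cold dilution and centrifugation. ¹⁴C in the medium and in a sulfosalicylic acid cell extract was counted by liquid scintillation. Extracellular water was measured by sucrose.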

[4] = species on record: Rattus norvegicus; test: Inhibition of threonine (0.5*10e-4) uptake by rat Hepatoma cells(HTC) at the specified Conc of 0.5 mM expressed as nM/mg of protein/min; procedure, shortened: as §1
[5] = tested on: Mus musculus; test: Inhibition of MeAIB(10e-4) uptake by Ehrlich cell at the specified Conc of 10 mM expressed as mM/kg of cell water/min; procedure, shortened: as §2
[6] = tested on: Mus musculus; test: Inhibition of MeAIB(10e-4) uptake by Ehrlich cell at the specified Conc of 0.25 mM expressed as mM/kg of cell water/min; procedure, shortened: as §2
[7] = tested on: Mus musculus; test: Inhibition of MeAIB(10e-4) uptake by Ehrlich cell at the specified Conc of 0.5 mM expressed as mM/kg of cell water/min; procedure, shortened: as §2

SMILES	Thr uptake [1]	Thr uptake [2]	MeAIB uptake [3]	Thr uptake [4]	MeAIB uptake [5]	MeAIB uptake [6]	MeAIB uptake [7]
CC(O)C(N)C(=O)O (stereo not drawn)	0.12	–	–	–	–	–	–
N[C@]1(C(=O)O)C[C@@H]2CC[C@@H](C2)C1	3.45	3.52	0.64	3.81	0.61	0.67	0.66
